High-throughput results deposited in PubChem by several laboratories.
TNAP act hiacc = increases human TNAP activity under high phosphate acceptor concentration; 200,000 tested, under 10 active; activation factor at 20 µM; AID 1136; purified TNAP, CDP-star luminescence, 1 M DEA, 30 min; hits give high values; 0 = EDTA background, 1 = DMSO-only activity; P05186;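 active = activation factor at least 2 at 20 µM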
Target sequence (P05186 whole entry, looked up): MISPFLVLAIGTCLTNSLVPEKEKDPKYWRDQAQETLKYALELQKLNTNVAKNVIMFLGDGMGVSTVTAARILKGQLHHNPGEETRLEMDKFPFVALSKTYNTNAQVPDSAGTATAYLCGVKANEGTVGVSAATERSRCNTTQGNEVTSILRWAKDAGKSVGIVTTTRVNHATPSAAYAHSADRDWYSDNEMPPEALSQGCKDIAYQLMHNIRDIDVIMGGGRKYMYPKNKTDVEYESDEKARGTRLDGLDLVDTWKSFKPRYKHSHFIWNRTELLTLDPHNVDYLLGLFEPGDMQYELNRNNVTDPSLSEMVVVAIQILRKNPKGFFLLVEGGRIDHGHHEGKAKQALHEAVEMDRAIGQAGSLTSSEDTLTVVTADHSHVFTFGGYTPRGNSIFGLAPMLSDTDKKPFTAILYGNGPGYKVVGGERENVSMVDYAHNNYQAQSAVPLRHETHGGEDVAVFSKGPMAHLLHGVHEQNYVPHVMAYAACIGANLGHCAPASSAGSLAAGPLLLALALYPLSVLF
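Dosing: 20 µM single point. System: human TNAP. Amount: TNAP 1/800 final. Incubation: 30 min, room temperature. Read-out: TNAP activation factor scaled between EDTA and DMSO control wells. Signal: luminescence from CDP-star hydrolysis. Medium: 1 M DEA, pH 9.8, Mg2+, Zn2+. Control set: EDTA negative control, DMSO positive control.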
TNAP inh hi DEA = blocks human TNAP under high phosphate acceptor concentration. P05186. purified TNAP, CDP-star luminescence, 1 M DEA. inhibition, % at 20 µM. 0.03% of 200,000 active;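 active = over 50% inhibition of tissue-nonspecific alkaline phosphatase at 20 µM in the single-dose screen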
bCat KO growth = beta-catenin-lacking colon tumor cell growth suppression; HCT116 beta-catenin knockout viability, CellTiter-Glo, 60 h; hits give low values; viability, % at 10 µM; 1.5% of 140,000 active; AID 818;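 active = viability at or under a set limit, the compound median less 4 SD, cut at about 6% in these data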
L major viab = inhibitors of Leishmania major promastigote growth; AID 1063; inhibition, % at 10 µM; Leishmania major promastigotes, resazurin fluorescence viability; 9% of 200,000 active; in the data active = inhibition above about 50%;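 also: promastigotes grown with compound for 44 hours at 28 °C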
HCT116 PTEN-null = growth suppressors of cells with PTEN tumor suppressor deletion; 1.2% of 140,000 active; HCT116 PTEN-null viability, CellTiter-Glo, 60 h; hits give low values; viability, % at 10 µM;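 active = viability at or below a set limit, 4 SD under the median of all tested compounds, cut at about 3.7% in these data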;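 also: PTEN knockout HCT116 line with beta catenin targeted HCT116 as companion control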
TNAP inh no acc = blocks human TNAP activity with no phosphate acceptor present | purified TNAP, CDP-star luminescence, 30 min | inhibition, % at 20 µM | P05186 | 0.26% of 200,000 active;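 active = tissue-nonspecific alkaline phosphatase inhibition above about 50% at 20 µM in the single-dose screen, limit read from the data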
A number is an active result; . = inactive; / = not tested or not shown. Rows were chosen to be rich in hits. Some 9.6% of all compounds tested hit in one or more screens of this group.

SMILES	TNAP act hiacc	TNAP inh hi DEA	bCat KO growth	L major viab	HCT116 PTEN-null	TNAP inh no acc
O=C(NC1CCCCC1)N1CCN(CCc2ccccc2)CC1	.	.	.	60	.	.
C/C(CC(=O)N(C(C)C)C(C)C)=N\NC(=O)c1ccccc1Br	.	.	.	.	.	.
Cc1nn(-c2ccc(F)cc2)c(C)c1CN1CCN(CCc2ccccc2)C(CCO)C1 (stereo unspecified)	.	.	/	79	/	.
COc1ccc(Cn2c(O)c(C=Nc3ccc(C)cc3)c3ccccc3c2=O)cc1	.	.	.	92.3	.	.
COc1cc(OC)c(S(=O)(=O)Nc2ccccc2N2CCOCC2)cc1NC(C)=O	.	.	/	.	/	.
O=C(C1CCCO1)N1CCN(C(=S)Nc2ccc(F)c(Cl)c2)CC1 (stereo unspecified)	.	.	/	.	/	.
OCCNCCNCc1ccc(-c2ccccc2)cc1	.	.	/	100	/	.
CN(Cc1ccc(F)cc1)C(=O)COc1ccccc1-c1ccccc1	.	.	.	.	.	.
COc1cc(-n2c(-c3ccccc3)n[nH]c2=S)c(OC)cc1Cl	.	.	/	59	/	.
CCCCCCCCn1c2c(c(=N)c3ccccc31)CCC2	.	.	/	100	/	.
CC1(C)CC(NC(=O)COc2ccc3ccccc3c2)CC(C)(C)N1	.	.	.	83	.	.
Cc1nnc(SCC(=O)c2ccc([N+](=O)[O-])cc2)s1	.	.	/	.	/	.
Cc1ccc(/C=C/C(=O)c2ccccc(=O)c2O)cc1C	.	.	.	97	.	.
Cc1cccc(-n2c(C)nc3sccc3c2=O)c1	.	.	.	.	.	.
Cc1ccc(-c2csc3nc4c5ccccc5c(NCCCN(C)C)nn4c(=O)c23)cc1	.	.	/	101	/	.
N=c1sccn1CC(=O)N1N=C(c2ccc(Cl)cc2)CC1c1ccco1 (stereo unspecified)	.	.	/	63.0	/	.
COCCCNC(=O)CN(c1cc([N+](=O)[O-])ccc1OC)S(C)(=O)=O	.	.	/	.	/	.
Cn1cc(C(=O)c2ccc(Cl)cc2Cl)cc1C(=O)N/N=C(\N)COc1ccc(Cl)cc1Cl	.	.	.	100	.	.
CN(c1ccccc1)S(=O)(=O)c1cccc(NC(=O)CSc2ncn[nH]2)c1	.	.	.	.	.	.
COc1cccc(/C=C/C(=O)OCC(=O)Nc2ccc(S(=O)(=O)N3CCCC3)cc2)c1	.	.	.	68	.	.
Cn1c(SCC(=O)Nc2cccc(C(=O)O)c2)nnc1-c1cc2cc(Br)ccc2o1	.	.	/	.	/	.
CN(C)c1ccc(/C=C/C(=O)c2cccc(Br)c2)cc1	.	.	.	.	.	.
COc1cnc(-c2ccccn2)nc1Sc1ccc(Cl)cc1	.	.	.	100	.	.
CCOc1ccc(C(=O)CC(=O)C(=O)NCCc2ccc(OC)c(OC)c2)cc1	.	.	.	60	.	.
Cc1ccc2[nH]c(=O)c3cc(C(=O)N(CCCOC(C)C)Cc4ccco4)sc3c2c1	.	.	.	75	.	.
SMILES	TNAP act hiacc	TNAP inh hi DEA	bCat KO growth	L major viab	HCT116 PTEN-null	TNAP inh no acc
O=C(COc1ccc(Cl)cc1Cl)NCCCN1CCOCC1	.	.	.	94	.	.
Nc1nonc1C(=O)N/N=C/c1cc(Br)ccc1O	.	.	/	99	/	.
Brc1cccc(OCCCN2CCCCCC2)c1	.	.	/	96	/	.
COc1ccc(NC(=O)CCC(=O)N/N=C/c2ccc([N+](=O)[O-])s2)cc1	.	.	1.4	100	1.1	.
Cc1ccc2cc(/C=N/Nc3nc4ccccc4[nH]3)c(Cl)nc2c1	.	.	.	.	.	.
COc1cc(OC)cc(-c2n[nH]c(=S)n2-c2cc(OC)ccc2OC)c1	.	.	.	100	.	.
CCOCCCNCC(=O)NCC1CCCCC1	.	.	/	.	/	.
CC(C)(C)[C@H]1C=C(C(=O)NC2CC2)O[C@@H](OCCCCO)C1	.	.	/	.	/	.
C=CCNc1ncnc2c1[nH]c1ccccc12	.	.	.	67	.	.
Cc1ccc(C(=O)NCC(=O)NCC(=O)OCC(=O)c2ccc(Br)cc2)cc1	.	.	.	.	.	.
CC(=O)c1ccc(N2CCN(Cc3nc(Cc4ccccc4)no3)CC2)cc1	.	.	/	.	/	.
CCC(=O)NCCc1c[nH]c2ccccc12	.	.	.	.	.	.
COc1ccc(CCNC(=O)c2ccc(Cl)cc2Cl)cc1	.	.	.	.	.	.
Cc1ccc(S(=O)(=O)NNC(=O)c2cccc(O)c2)cc1	.	.	/	.	/	.
COc1ccc(-c2n[nH]c(=S)n2-c2ccc3c(c2)OCCO3)cc1	.	.	.	.	.	.
N#C/C(=C\c1ccc(Sc2ccc(Cl)cc2)o1)c1nc2ccccc2[nH]1	.	.	.	60	.	.
OC(COc1ccc(-c2ccccc2)cc1)CN1CCOCC1 (stereo unspecified)	.	.	/	93.2	/	.
CCN1C(=O)N(C(C)=O)C2C1N(C(C)=O)C(=O)N2C(C)=O (stereo unspecified)	.	.	/	.	/	.
Cc1ccc(/C=N\Nc2nc3ccc(Cl)cc3[nH]2)o1	.	.	.	99.3	.	.
COc1ccc(-c2csc(C3=C(O)CN(Cc4ccc(Cl)cc4)C3=N)n2)cc1OC	.	.	.	58	.	.
O=C(CS(=O)(=O)c1ccc2ccccc2c1)N1CCCCCC1	.	.	/	.	/	.
C=CCc1cc(C)ccc1OCCOCCn1ccnc1	.	.	.	97	.	.
Fc1ccccc1-c1ccc(/C=N/Nc2nc3ccccc3[nH]2)o1	.	.	.	97.1	.	.
N#Cc1ccc(OCC(=O)Nc2ccccc2NS(=O)(=O)c2cccs2)cc1	.	.	.	63	.	.
CCc1nc2oc3ccccc3c(=O)c2c(=O)n1Cc1ccccc1	.	.	.	.	.	.
SMILES	TNAP act hiacc	TNAP inh hi DEA	bCat KO growth	L major viab	HCT116 PTEN-null	TNAP inh no acc
O=S(=O)(c1ccc(N2CCN(S(=O)(=O)c3ccc4c(c3)OCCO4)CC2)nc1)N1CCCC1	/	/	.	.	.	/
CCn1c(C2CCN(Cc3ccccc3)CC2)n[nH]c1=S	.	.	/	.	/	.
N#Cc1cccc(C(c2nnnn2CCc2ccccc2)N2CCN(C3CCCCC3)CC2)c1 (stereo unspecified)	.	.	.	81	.	.
Cc1ccc2nc(NC(=O)CCNS(=O)(=O)c3cccs3)sc2c1	.	.	.	.	.	.
CN(C)S(=O)(=O)c1cccc(NC(=O)CCc2c[nH]c3ccccc23)c1	.	.	/	.	/	.
CC1CCCCC1NC(=O)C(Cc1ccccc1)NS(=O)(=O)c1cccs1 (stereo unspecified)	.	.	.	58	.	.
